Results taken from ChEMBL document CHEMBL4431370, “Novel tricyclic poly (ADP-ribose) polymerase-1/2 inhibitors with potent anticancer chemopotentiating activity: Design, synthesis and biological evaluation” (Bioorg Med Chem, 2016).

Assays:
SW-620 [1] = assay: Growth inhibition of human SW620 cells at 100 uM after 72 hrs by SRB assay; assay type: functional; conditions: for inhibition of growth at 100 µM: Homo sapiens, SW-620, 72 h, read-out: GI
Outline: (§1)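 SRB read-out on adherent cells seeded in 96-well plates. Single-agent exposure at 100 μM for 72 h. Cells fixed in trichloroacetic acid for 1 h at 4 °C, stained with 0.4% (w/v) SRB for 20 min at room temperature, washed with 1% acetic acid. Bound dye solubilized in 10 mM Tris, absorbance read at 540 nm. Percent proliferation inhibition reported; means of two independent experiments.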

MDA-MB-468 [2] = assay: Growth inhibition of human MDA-MB-468 cells at 100 uM after 72 hrs by SRB assay; assay type: functional; conditions: for inhibition of growth at 100 µM: Homo sapiens, MDA-MB-468, 72 h, read-out: GI; outline: as §1
[3] = biological target: T1, Poly [ADP-ribose] polymerase 1 (Homo sapiens, UniProt P09874); assay: Inhibition of PARP-1 (unknown origin) after 1 hr in presence of NAD+/biotinylated NAD+/slDNA by ELISA
MDA-MB-468 [4] = assay: Growth inhibition of human MDA-MB-468 cells after 72 hrs by SRB assay; assay type: functional, cell-based
[5] = biological target: Poly [ADP-ribose] polymerase 2 (Homo sapiens, UniProt Q9UGN5); assay: Inhibition of PARP-2 (unknown origin) after 1 hr in presence of NAD+/biotinylated NAD+/slDNA by ELISA
SW-620 [6] = assay: Growth inhibition of human SW620 cells after 72 hrs by SRB assay; assay type: functional, cell-based
[7] = biological target: T1, Poly [ADP-ribose] polymerase 1; assay: Inhibition of PARP-1 (unknown origin) at 100 nM after 1 hr in presence of NAD+/biotinylated NAD+/slDNA by ELISA
Outline: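 Histone-coated wells (20 μg/mL in PBS pH 7.4, 4 °C overnight). Reaction buffer 50 mM Tris, 2 mM MgCl2, pH 8.0, with 100 μM NAD+, 25 μM biotinylated NAD+ and 200 nM slDNA. Started with PARP-1 (50 ng/well), 1 h at 30 °C. Detection by streptavidin-HRP for 30 min at 30 °C, then H2O2/luminol in citrate buffer pH 5.4, luminescence read. Inhibition % = (control−treated)/control ×100.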

[8] = biological target: T1, Poly [ADP-ribose] polymerase 1; conditions: A549
[9] = biological target: T1, Poly [ADP-ribose] polymerase 1
[10] = biological target: T1, Poly [ADP-ribose] polymerase 1; conditions: MDA-MB-468

Chain of Poly [ADP-ribose] polymerase 2 (Q9UGN5 whole entry): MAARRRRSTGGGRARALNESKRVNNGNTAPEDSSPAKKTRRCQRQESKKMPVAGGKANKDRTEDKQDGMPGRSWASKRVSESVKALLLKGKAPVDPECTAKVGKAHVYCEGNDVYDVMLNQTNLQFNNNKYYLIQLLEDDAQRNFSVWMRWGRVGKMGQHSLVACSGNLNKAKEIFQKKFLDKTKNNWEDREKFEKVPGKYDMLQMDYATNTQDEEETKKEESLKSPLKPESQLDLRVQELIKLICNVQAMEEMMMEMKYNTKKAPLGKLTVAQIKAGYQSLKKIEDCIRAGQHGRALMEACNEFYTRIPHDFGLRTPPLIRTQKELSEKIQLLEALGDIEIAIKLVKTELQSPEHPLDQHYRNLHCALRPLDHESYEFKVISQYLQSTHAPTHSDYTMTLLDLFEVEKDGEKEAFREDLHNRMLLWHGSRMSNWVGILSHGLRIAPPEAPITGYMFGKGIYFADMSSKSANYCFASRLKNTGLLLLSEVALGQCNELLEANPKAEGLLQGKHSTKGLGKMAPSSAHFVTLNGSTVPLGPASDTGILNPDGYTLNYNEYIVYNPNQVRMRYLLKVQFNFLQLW
T1 sequence (P09874 whole entry): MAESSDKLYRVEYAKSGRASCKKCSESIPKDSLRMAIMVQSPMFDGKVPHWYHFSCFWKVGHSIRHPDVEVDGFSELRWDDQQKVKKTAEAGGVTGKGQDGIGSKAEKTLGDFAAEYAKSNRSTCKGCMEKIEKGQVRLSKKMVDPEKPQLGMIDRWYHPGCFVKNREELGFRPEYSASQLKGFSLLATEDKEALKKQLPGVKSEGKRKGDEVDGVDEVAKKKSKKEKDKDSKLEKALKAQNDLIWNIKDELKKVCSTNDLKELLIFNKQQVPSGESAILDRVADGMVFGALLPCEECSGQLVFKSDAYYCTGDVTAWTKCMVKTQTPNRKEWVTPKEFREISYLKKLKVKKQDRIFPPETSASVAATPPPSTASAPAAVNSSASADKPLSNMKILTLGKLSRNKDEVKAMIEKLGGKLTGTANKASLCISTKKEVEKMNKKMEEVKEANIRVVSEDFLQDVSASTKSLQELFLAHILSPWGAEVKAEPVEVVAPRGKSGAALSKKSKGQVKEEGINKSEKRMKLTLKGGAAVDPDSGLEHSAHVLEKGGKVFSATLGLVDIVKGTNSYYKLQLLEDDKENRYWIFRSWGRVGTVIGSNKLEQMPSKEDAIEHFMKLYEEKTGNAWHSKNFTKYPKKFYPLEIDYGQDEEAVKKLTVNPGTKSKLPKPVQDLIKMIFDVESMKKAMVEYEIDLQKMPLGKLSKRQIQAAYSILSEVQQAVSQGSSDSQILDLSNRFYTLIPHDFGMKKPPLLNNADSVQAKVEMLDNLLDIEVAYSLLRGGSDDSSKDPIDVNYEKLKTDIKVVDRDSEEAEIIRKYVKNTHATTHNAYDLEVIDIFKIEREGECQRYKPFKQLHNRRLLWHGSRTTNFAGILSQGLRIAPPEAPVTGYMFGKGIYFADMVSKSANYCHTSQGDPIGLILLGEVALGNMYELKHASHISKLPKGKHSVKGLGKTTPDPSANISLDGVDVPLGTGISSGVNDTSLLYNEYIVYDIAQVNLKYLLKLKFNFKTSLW

Row | SMILES | inhibition of growth at 100 µM (SW-620 [1]) | inhibition of growth at 100 µM (MDA-MB-468 [2]) | IC50 [3] | further results
1 | O=C1NCCn2c(C3CCNCC3)nc3cncc1c32 | 25% | 32% | 54 nM | –
2 | O=C1NCCn2c(-c3ccc(N4CCNCC4)cc3)nc3cncc1c32 | 15% | 57% | 20 nM | EC50 (MDA-MB-468 [4]; Homo sapiens, MDA-MB-468, 72 h): 94000 nM; IC50 [5]: 5.5 nM
3 | CC(C)NCc1ccc(-c2nc3cncc4c3n2CCNC4=O)cc1 | – | – | 58 nM | –
4 | CC(C)N1CCC(c2nc3cncc4c3n2CCNC4=O)CC1 | – | – | 92 nM | –
5 | O=C1NCCn2c(-c3ccccc3)nc3cncc1c32 | – | – | 110 nM | –
6 | CC(C)CN1CCC(c2nc3cncc4c3n2CCNC4=O)CC1 | 77% | 53% | 28 nM | EC50 (SW-620 [6]; Homo sapiens, SW-620, 72 h): 52600 nM; EC50 (MDA-MB-468 [4]; Homo sapiens, MDA-MB-468, 72 h): 18900 nM; IC50 [5]: 7.7 nM
7 | CNCc1ccc(-c2nc3cncc4c3n2CCNC4=O)cc1 | 80% | 71% | 13 nM | EC50 (SW-620 [6]; Homo sapiens, SW-620, 72 h): 89000 nM; EC50 (MDA-MB-468 [4]; Homo sapiens, MDA-MB-468, 72 h): 81400 nM; IC50 [5]: 7.2 nM
8 | CN1CCN(c2ccc(-c3nc4cncc5c4n3CCNC5=O)cc2)CC1 | – | – | 139 nM | –
9 | O=C1NCCn2c(-c3ccc(CN4CCCCC4)cc3)nc3cncc1c32 | – | – | 29 nM | –
10 | O=C1NCCn2c(-c3ccc(CN4CCCC4)cc3)nc3cncc1c32 | – | – | 20 nM | –
11 | CCCN1CCC(c2nc3cncc4c3n2CCNC4=O)CC1 | 41% | 30% | 19 nM | –
12 | CCCCN1CCC(c2nc3cncc4c3n2CCNC4=O)CC1 | 67% | 47% | 21 nM | EC50 (SW-620 [6]; Homo sapiens, SW-620, 72 h): 95000 nM
13 | CC(=O)N1CCC(c2nc3cncc4c3n2CCNC4=O)CC1 | – | – | – | inhibition [7]: < 10%
14 | O=C1NCCn2c(C3CCN(C(=O)C4CC4)CC3)nc3cncc1c32 | – | – | – | inhibition [7]: < 10%
15 | C[C@]1(c2nc3c(C(N)=O)cccc3[nH]2)CCCN1 [VELIPARIB] | – | – | – | growth inhibition (GI) (SW-620 [1]): 95%; PF50 [8]: 1.5; growth inhibition (GI) (MDA-MB-468 [2]): 69%; EC50 (SW-620 [6]; sw-620): 27100 nM; EC50 (MDA-MB-468 [4]; mda-mb-468): 43000 nM; PF50 [9]: 3.1; PF50 [10]: 1.2
16 | O=C1NCCn2c(C3CCN(C(=O)c4ccccc4)CC3)nc3cncc1c32 | – | – | – | inhibition [7]: < 10%
17 | CC(C)(C)NCc1ccc(-c2nc3cncc4c3n2CCNC4=O)cc1 | – | – | 75 nM | –
18 | CN(C)Cc1ccc(-c2nc3cncc4c3n2CCNC4=O)cc1 | – | – | 28 nM | –
19 | O=C1NCCn2c(C3CCN(C(=O)c4ccc(Cl)cc4)CC3)nc3cncc1c32 | – | – | – | inhibition [7]: < 10%
20 | O=C1NCCn2c(C3CCN(C(=O)c4cccc(Cl)c4)CC3)nc3cncc1c32 | – | – | – | inhibition [7]: < 10%
21 | O=C1NCCn2c(C3CCN(C(=O)c4ccccc4Cl)CC3)nc3cncc1c32 | – | – | – | inhibition [7]: < 10%
22 | O=C1NCCn2c(C3CCN(Cc4ccccc4)CC3)nc3cncc1c32 | – | – | 103 nM | –
23 | CCNCc1ccc(-c2nc3cncc4c3n2CCNC4=O)cc1 | 94% | 82% | 11 nM | EC50 (SW-620 [6]; Homo sapiens, SW-620, 72 h): 23600 nM; EC50 (MDA-MB-468 [4]; Homo sapiens, MDA-MB-468, 72 h): 4600 nM; IC50 [5]: 9.9 nM
